Test results as given in ChEMBL document CHEMBL1124993, “2-Phenyl-2-(1-hydroxycycloalkyl)ethylamine derivatives: synthesis and antidepressant activity” (J Med Chem, 1990).
The source made the active and inactive calls. No cut-off for these calls is given here.

Experiments:
Rattus norvegicus [1] = experiment: (§1) In vivo antagonism of histamine-induced ACTH release in the rat at 10 mg/kg (ip).; assay type: functional
Outline: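 Male Sprague–Dawley rats (200–300 g), 10 mg/kg in saline ip, 1 h before saline or histamine (5 mg/kg ip). Decapitated 10 min later; trunk-blood serum frozen at -60 °C, ACTH measured by radioimmunoassay (pg/mL). Two-way ANOVA with Dunnett's and Student–Neuman–Keuls tests; expressed as % decrease.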

Rattus norvegicus [2] = experiment: In vivo noradrenergic responsiveness in the rat pineal gland at 10 mg/kg (ip) (single treatment); assay type: functional
Outline: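 Male Sprague–Dawley rats kept in continuous light, given saline twice daily for 5 days, then a single 10 or 30 mg/kg ip dose on day 5. 1 h later, isoproterenol 2 μmol/kg in 0.1% ascorbic acid (or vehicle). Pineal removed 2.5 min after, perchloric acid extract, cAMP by radioimmunoassay; % change versus isoproterenol-stimulated controls.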

Mus musculus = experiment: In vivo antagonism of reserpine-induced hypothermia in the mice; assay type: functional; settings: for minimal effective dose: Mus musculus, read-out: MED
Outline: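 Male mice pretreated 18 h earlier with reserpine 5.0 mg/kg sc; compounds in 0.25% Tween 80 in water given ip or po at 1, 3, 10, 30, 100 mg/kg. Rectal temperature read at 1, 2, 3 h post-dose; MED for reversing hypothermia from two-way ANOVA with Dunnett's comparison to control.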

Rattus norvegicus [3] = experiment: (§2) In vivo noradrenergic responsiveness in the rat pineal gland at 10 mg/kg (ip) (chronic treatment); assay type: functional
Outline: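 Male Sprague–Dawley rats under continuous light, injected ip twice daily for 5 days (nine injections) with 10 or 30 mg/kg. 1 h after last dose, isoproterenol 2 μmol/kg in 0.1% ascorbic acid (or vehicle). Pineal removed 2.5 min later, perchloric acid extract, cAMP by 125I radioimmunoassay; % change versus isoproterenol-stimulated controls.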

[4] = biological target: T1, Adrenergic receptor beta (Rattus norvegicus) (UniProt P18090+P10608+P26255)
[5] = biological target: T2, Serotonin 2 (5-HT2) receptor (Rattus norvegicus) (UniProt P30994+P08909+P14842)
T2 sequence (P08909 whole entry, looked up): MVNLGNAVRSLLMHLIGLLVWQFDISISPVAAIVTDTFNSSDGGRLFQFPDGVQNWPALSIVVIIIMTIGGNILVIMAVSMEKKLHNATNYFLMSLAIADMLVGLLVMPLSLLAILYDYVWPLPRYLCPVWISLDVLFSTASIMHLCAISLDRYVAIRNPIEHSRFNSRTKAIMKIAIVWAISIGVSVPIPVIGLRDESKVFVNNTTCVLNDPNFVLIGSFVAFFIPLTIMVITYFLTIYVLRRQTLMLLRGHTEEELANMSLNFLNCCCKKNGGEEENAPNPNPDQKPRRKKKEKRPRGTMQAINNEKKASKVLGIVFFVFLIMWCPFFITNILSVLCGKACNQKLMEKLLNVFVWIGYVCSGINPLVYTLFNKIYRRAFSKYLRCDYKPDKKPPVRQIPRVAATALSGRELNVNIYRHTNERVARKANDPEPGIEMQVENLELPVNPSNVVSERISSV
T2 sequence (P14842 whole entry, looked up): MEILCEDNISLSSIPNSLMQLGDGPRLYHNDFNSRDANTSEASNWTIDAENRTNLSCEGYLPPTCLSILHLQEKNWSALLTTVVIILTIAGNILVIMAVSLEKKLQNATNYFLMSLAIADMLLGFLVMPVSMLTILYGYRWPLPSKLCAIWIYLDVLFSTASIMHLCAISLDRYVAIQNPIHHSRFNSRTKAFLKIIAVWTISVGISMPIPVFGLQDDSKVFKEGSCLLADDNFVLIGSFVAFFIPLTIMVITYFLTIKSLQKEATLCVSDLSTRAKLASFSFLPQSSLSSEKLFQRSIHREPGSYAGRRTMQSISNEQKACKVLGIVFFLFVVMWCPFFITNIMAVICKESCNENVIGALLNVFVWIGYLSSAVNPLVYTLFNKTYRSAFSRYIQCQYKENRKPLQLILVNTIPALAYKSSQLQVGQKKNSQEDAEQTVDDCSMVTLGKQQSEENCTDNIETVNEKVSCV
T2 sequence (P30994 whole entry, looked up): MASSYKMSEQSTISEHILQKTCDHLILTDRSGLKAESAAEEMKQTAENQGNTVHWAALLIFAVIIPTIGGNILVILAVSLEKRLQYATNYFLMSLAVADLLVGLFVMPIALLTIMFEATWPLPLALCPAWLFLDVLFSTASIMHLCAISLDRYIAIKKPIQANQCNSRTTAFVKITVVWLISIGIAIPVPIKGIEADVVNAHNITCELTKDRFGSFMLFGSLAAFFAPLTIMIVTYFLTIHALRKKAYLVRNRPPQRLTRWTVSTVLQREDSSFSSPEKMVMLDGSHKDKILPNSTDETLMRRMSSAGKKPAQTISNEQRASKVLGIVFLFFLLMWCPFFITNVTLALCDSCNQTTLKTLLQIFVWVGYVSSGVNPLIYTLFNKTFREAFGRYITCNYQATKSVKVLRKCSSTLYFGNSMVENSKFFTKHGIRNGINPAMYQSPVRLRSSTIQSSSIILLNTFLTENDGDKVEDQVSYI

[6] = biological target: T2, Serotonin 2 (5-HT2) receptor (Rattus norvegicus); remark: listed apart in the source
[7] = biological target: T1, Adrenergic receptor beta (Rattus norvegicus); remark: listed apart in the source
Rattus norvegicus [8] = experiment: In vivo noradrenergic responsiveness in the rat pineal gland at 10 mg/kg (ip) (single treatment); No significant effect; assay type: functional, organism-based; set-up: dose 10 mg/kg
Rattus norvegicus [9] = experiment: In vivo noradrenergic responsiveness in the rat pineal gland at 10 mg/kg (ip) (chronic treatment); No significant effect; assay type: functional, organism-based; set-up: dose 10 mg/kg
Outline: (§3)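 Male Sprague–Dawley rats kept in continuous light, dosed ip twice daily for 5 days (nine injections). 1 h after last dose, isoproterenol 2 μmol/kg in 0.1% ascorbic acid (controls: vehicle); pineal removed 2.5 min later, perchloric acid extract assayed for cAMP by 125I radioimmunoassay. Expressed as % change from control isoproterenol-stimulated pmol cAMP/pineal.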

[10] = biological target: Sodium-dependent serotonin transporter (Rattus norvegicus, UniProt P31652); experiment: Inhibition of uptake of [14C]-labelled serotonin (5-HT) into rat brain synaptosomes
Sequence of Sodium-dependent serotonin transporter (P31652 whole entry): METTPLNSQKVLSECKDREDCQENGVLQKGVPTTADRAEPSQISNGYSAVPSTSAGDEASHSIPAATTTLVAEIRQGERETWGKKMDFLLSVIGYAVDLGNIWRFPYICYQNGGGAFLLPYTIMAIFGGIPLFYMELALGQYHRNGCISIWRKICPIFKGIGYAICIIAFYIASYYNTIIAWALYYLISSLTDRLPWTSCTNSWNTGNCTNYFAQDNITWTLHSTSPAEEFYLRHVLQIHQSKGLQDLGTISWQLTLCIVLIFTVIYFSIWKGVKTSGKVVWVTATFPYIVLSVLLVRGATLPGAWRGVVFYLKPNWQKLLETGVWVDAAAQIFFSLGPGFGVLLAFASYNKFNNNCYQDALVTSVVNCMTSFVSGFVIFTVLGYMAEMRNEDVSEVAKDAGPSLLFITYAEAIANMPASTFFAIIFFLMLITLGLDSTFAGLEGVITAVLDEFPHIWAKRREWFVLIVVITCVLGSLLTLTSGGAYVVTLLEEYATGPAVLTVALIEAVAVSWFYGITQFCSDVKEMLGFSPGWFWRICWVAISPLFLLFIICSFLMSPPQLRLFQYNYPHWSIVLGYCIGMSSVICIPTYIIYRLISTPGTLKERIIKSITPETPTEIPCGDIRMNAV

[11] = biological target: Norepinephrine transporter (Rattus norvegicus, UniProt Q9WTR4); experiment: Inhibition of uptake of tritiated norepinephrine (NE) into rat brain synaptosomes; assay type: functional, subcellular
Sequence of Norepinephrine transporter (Q9WTR4 whole entry): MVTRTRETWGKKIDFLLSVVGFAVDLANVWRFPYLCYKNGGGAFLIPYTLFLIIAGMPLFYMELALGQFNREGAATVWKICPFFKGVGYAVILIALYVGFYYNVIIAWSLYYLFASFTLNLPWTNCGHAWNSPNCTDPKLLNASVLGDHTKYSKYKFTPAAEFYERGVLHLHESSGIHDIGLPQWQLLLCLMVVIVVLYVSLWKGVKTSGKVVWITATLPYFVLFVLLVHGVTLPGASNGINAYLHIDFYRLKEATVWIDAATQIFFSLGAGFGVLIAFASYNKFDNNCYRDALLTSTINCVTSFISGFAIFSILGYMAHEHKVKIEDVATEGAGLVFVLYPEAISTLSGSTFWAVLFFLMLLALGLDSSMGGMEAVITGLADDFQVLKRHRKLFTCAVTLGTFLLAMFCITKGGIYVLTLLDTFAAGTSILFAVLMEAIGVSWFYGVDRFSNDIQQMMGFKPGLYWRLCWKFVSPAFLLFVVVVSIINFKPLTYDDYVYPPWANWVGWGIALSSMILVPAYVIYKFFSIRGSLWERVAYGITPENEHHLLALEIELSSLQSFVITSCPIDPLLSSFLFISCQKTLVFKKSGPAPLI

Rattus norvegicus [12] = experiment: In vivo antagonism of histamine-induced ACTH release in the rodents at 10 mg/kg (ip); No significant effect; assay type: functional, organism-based; set-up: dose 10 mg/kg
Outline: (§4)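 Male Sprague–Dawley rats (200–300 g) given compound in saline ip 1 h before saline or histamine (5 mg/kg ip); decapitated 10 min later, trunk blood serum assayed for ACTH by radioimmunoassay (pg/mL). Two-way ANOVA with Dunnett's and Student–Neuman–Keuls tests; value is % decrease of histamine-stimulated ACTH.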

Rattus norvegicus [13] = experiment: as §2; assay type: functional; outline: as §3; remark: listed apart in the source
Rattus norvegicus [14] = experiment: as §1; assay type: functional; outline: as §4; remark: listed apart in the source

COc1ccc(C(CN(C)C)C2(O)CCCCC2)cc1 (single isomer, unassigned; (-)) [VENLAFAXINE]
Decrease (Rattus norvegicus [1]; 10 mg/kg): 37% | Change (Rattus norvegicus [2]): -53% | MED (Mus musculus): 3 mg/kg | Change (Rattus norvegicus [3]): -51%

COc1ccc(C(CN(C)C)C2(O)CCCCC2)cc1 (stereo in doubt; 4)
Binding activity [4]: 35 fM/mg | Binding activity [5]: 77.8 fM/mg | Binding activity [6]: 251 fM/mg | Binding activity [7]: 61.8 fM/mg

COc1ccc(C(CN(C)C)C2(O)CCCCC2)cc1 (single isomer, unassigned; (+))
Change (Rattus norvegicus [8]): inactive | Change (Rattus norvegicus [9]): inactive

COc1ccc(C(CN(C)C)C2(O)CCCCCC2)cc1 (centres undefined)
IC50 [10]: 240 nM | IC50 [11]: 2070 nM

COc1cccc(C(CN(C)C)C2(O)CCCC2)c1 (centres undefined)
IC50 [10]: 680 nM | IC50 [11]: > 10000 nM

CN(C)CC(c1cccc(Br)c1)C1(O)CCCCC1 (centres undefined)
Decrease (Rattus norvegicus [1]): 67% | IC50 [10]: 230 nM | minimal effective dose (Mus musculus): 1 mg/kg | Change (Rattus norvegicus [8]): inactive | IC50 [11]: 110 nM | Change (Rattus norvegicus [9]): inactive

CN(C)CC(c1ccc(Br)cc1)C1(O)CCC1 (centres undefined)
IC50 [10]: 580 nM | IC50 [11]: 890 nM

CN(C)CC(c1ccc(O)cc1)C1(O)CCCCC1 (centres undefined) [DESVENLAFAXINE]
IC50 [11]: 1160 nM

CN(C)CC(c1cccc(Cl)c1)C1(O)CCCCC1 (centres undefined)
minimal effective dose (Mus musculus): 1 mg/kg | Change (Rattus norvegicus [8]): inactive | Change (Rattus norvegicus [9]): inactive | Change (Rattus norvegicus [12]): inactive

CN(C)CC(c1ccc(C(F)(F)F)cc1)C1(O)CCCCC1 (centres undefined)
IC50 [10]: 400 nM | IC50 [11]: 2800 nM

CNCCCN1c2ccccc2CCc2ccccc21 [DESIPRAMINE]
Change (Rattus norvegicus [13]): -81% | minimal effective dose (Mus musculus): 0.4 mg/kg | Decrease (Rattus norvegicus [14]): 52% | Change (Rattus norvegicus [8]): inactive

CN(C)CC(c1ccc(Cl)c(Cl)c1)C1(O)CCCCC1 (centres undefined)
Change (Rattus norvegicus [13]): -74% | Change (Rattus norvegicus [2]): -51% | minimal effective dose (Mus musculus): 3 mg/kg | Decrease (Rattus norvegicus [14]): 55% | IC50 [11]: 70 nM

CNCC(c1ccc(OC)cc1)C1(O)CCCCC1 (centres undefined) [N-DESMETHYLVENLAFAXINE CHLORIDE]
IC50 [10]: 1600 nM | IC50 [11]: 4700 nM

COc1ccc(C(CN(C)C)C2(O)CCCCC2)cc1Br (centres undefined)
Change (Rattus norvegicus [13]): -82% | Change (Rattus norvegicus [2]): -65% | IC50 [10]: 200 nM | minimal effective dose (Mus musculus): 1 mg/kg | Decrease (Rattus norvegicus [14]): 34% | IC50 [11]: 140 nM

CN(C)CC(c1ccc(Br)cc1)C1(O)CCCCC1 (centres undefined)
IC50 [10]: 110 nM | minimal effective dose (Mus musculus): 1 mg/kg | Decrease (Rattus norvegicus [14]): 43% | Change (Rattus norvegicus [8]): inactive | IC50 [11]: 210 nM | Change (Rattus norvegicus [9]): inactive

COc1ccc(C(CN(C)C)C2(O)CCCCC2)cc1 (stereo in doubt; 4) [VENLAFAXINE]
Change (Rattus norvegicus [13]): -43% | Change (Rattus norvegicus [2]): -51% | MED (Mus musculus): 10 mg/kg | Decrease (Rattus norvegicus [14]): 26%

CN(C)CC(c1cccc(C(F)(F)F)c1)C1(O)CCCCC1 (centres undefined)
IC50 [10]: 1440 nM | IC50 [11]: 360 nM

COc1ccc(C(CN(C)C)C2(O)CCCC2)cc1 (centres undefined)
IC50 [10]: 400 nM | IC50 [11]: 5800 nM

COc1ccc(C(CN(C)C)C2(O)CCCCC2)cc1 (single isomer, unassigned; (+)) [VENLAFAXINE]
Decrease (Rattus norvegicus [1]; 10 mg/kg): 54% | MED (Mus musculus): 30 mg/kg

CN(C)CC(c1ccc(C(F)(F)F)cc1)C1(O)CCCC1 (centres undefined)
IC50 [10]: 490 nM | IC50 [11]: 10400 nM

COc1ccc(C(CN(C)C)C2(O)CCCCC2)cc1OC (centres undefined)
IC50 [10]: 130 nM | IC50 [11]: 1380 nM

CN(C)CC(c1ccccc1)C1(O)CCCCC1 (centres undefined)
IC50 [11]: 1900 nM

CN(C)CC(c1ccc(C(F)(F)F)cc1)C1(O)CCCCCC1 (centres undefined)
IC50 [10]: 500 nM | IC50 [11]: 2400 nM

CN(C)CC(c1ccc(Cl)cc1)C1(O)CCCCC1 (centres undefined)
IC50 [10]: 180 nM | IC50 [11]: 300 nM

COc1cccc(C(CN(C)C)C2(O)CCCCC2)c1 (centres undefined)
Change (Rattus norvegicus [13]): -81% | Change (Rattus norvegicus [2]): -79% | IC50 [10]: 190 nM | minimal effective dose (Mus musculus): 3 mg/kg | Decrease (Rattus norvegicus [14]): 52% | IC50 [11]: 620 nM

Cc1ccc(C(CN(C)C)C2(O)CCCCC2)cc1 (centres undefined)
IC50 [10]: 1540 nM | IC50 [11]: 530 nM
